In ChEMBL document CHEMBL1137143, “Synthesis of C8-linked pyrrolo[2,1-c][1,4]benzodiazepine-acridone/acridine hybrids as potential DNA-binding agents” (Bioorg Med Chem Lett, 2004):

Columns and labels:
UACC-62 = experiment: In vitro cytotoxicity was determined against UACC-62 cell line; assay type: functional; details: Homo sapiens, read-out: LC50 (the source's name)
Nucleic Acid [1] = experiment: (§1) DNA-binding ability was determined by thermal denaturation method using calf thymus (CT) DNA; expressed as Delta Tm after 18 hr; assay type: functional; details: Bos taurus
Procedure, shortened: (§2)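 Thermal melting of CT-DNA, 100 µM, with ligand at 20 µM (1:5 PBD:DNA molar ratio) in 10 mM sodium phosphate + 1 mM EDTA, pH 7.00; incubated at 37 °C for 0 h or 18 h before melting. ΔTm taken relative to DNA alone, whose Tm is a mean of 10 separate determinations.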

M14 = experiment: In vitro cytotoxicity was determined against M14 cell line; assay type: functional; details: Homo sapiens, read-out: LC50 (the source's name)
NCI-H23 = experiment: In vitro cytotoxicity was determined against NCI-H23 cell line; assay type: functional; details: Homo sapiens, read-out: LC50 (the source's name)
Nucleic Acid [2] = experiment: (§3) DNA-binding ability was determined by thermal denaturation method using calf thymus (CT) DNA; expressed as Delta Tm after 0 hr; assay type: functional; details: Bos taurus; procedure, shortened: as §2
A498 = experiment: In vitro cytotoxicity was determined against A498 cell line; assay type: functional; details: Homo sapiens, read-out: LC50 (the source's name)
Bos taurus [3] = species on record: Bos taurus; experiment: as §3; assay type: functional, organism-based; procedure, shortened: as §2
Bos taurus [4] = species on record: Bos taurus; experiment: as §1; assay type: functional, organism-based; procedure, shortened: as §2

| Structure (SMILES) | CC50 (UACC-62) [nM] | ΔTm (Nucleic Acid [1]) [°C] | CC50 (M14) [nM] | CC50 (NCI-H23) [nM] | ΔTm (Nucleic Acid [2]) [°C] | CC50 (A498) [nM] | ΔTm (Bos taurus [3]) [°C] | ΔTm (Bos taurus [4]) [°C] |
| --- | --- | --- | --- | --- | --- | --- | --- | --- |
| COc1cc2c(cc1OCCCNC(=O)c1cccc3c(O)c4ccccc4nc13)N=C[C@@H]1CCCN1C2=O | < 10 | 12.5 | < 10 | 70 | 11 | 50 |  |  |
| COc1cc2c(cc1OCCCNC(=O)c1cccc3cc4ccccc4nc13)N=C[C@@H]1CCCN1C2=O |  | 7.7 |  |  | 5.9 |  |  |  |
| COc1cc2c(cc1OCCNC(=O)c1cccc3c(O)c4ccccc4nc13)N=C[C@@H]1CCCN1C2=O |  | 5.7 |  |  | 4.7 |  | 4.7 | 5.7 |
| COc1cc2c(cc1OCCNC(=O)c1cccc3cc4ccccc4nc13)N=C[C@@H]1CCCN1C2=O |  | 5 |  |  | 3.1 |  |  |  |
| COc1cc2c(cc1O)N=C[C@@H]1CCCN1C2=O |  | 0.7 |  |  | 0.4 |  |  |  |
